Measured values from ChEMBL document CHEMBL1926589, “2-Anilinonicotinyl linked 2-aminobenzothiazoles and [1,2,4]triazolo[1,5-b] [1,2,4]benzothiadiazine conjugates as potential mitochondrial apoptotic inducers” (Bioorg Med Chem, 2011).
The source made the active and inactive calls. The rule behind the calls is not given here.

How the values were obtained:
[1] = tested on: SiHa; test: Growth inhibition of human SiHa cells at 10 uM by sulforhodamine B assay; format: functional; conditions: read-out: GI
Procedure, shortened: (§1)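 Single-dose 10 µM screen by sulforhodamine B assay, reported as percent inhibition of cell proliferation. Cells grown in medium with 10% heat-inactivated FBS at 37 °C, 5% CO2, and treated at about 70% confluence or in log phase. Compounds dissolved in DMSO; controls received vehicle (<0.5% v/v).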

[2] = tested on: HL-60; test: Induction of apoptosis in human HL60 cells assessed as early apoptotic cells at 1 uM after 24 hrs using Annexin V-FITC and propidium iodide staining by flow cytometry relative to control; format: functional
Procedure, shortened: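 HL-60 cells (1 x 10^5 per 1.5 mL) treated 24 h, washed twice in PBS and stained in binding buffer with annexin V-FITC and PI. Flow cytometry with FITC in FL-1 (530 nm) and PI in FL-2 (585 nm), using quadrant statistics: lower right taken as apoptotic, upper right as post-apoptotic necrotic. Representative of three independent experiments.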

[3] = tested on: HL-60; test: Cell cycle arrest in human HL60 cells assessed as accumulation at S phase at 1 uM after 24 hrs using propidium iodide staining by flow cytometry; format: functional, cell-based
Procedure, shortened: (§2)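 HL-60 cells (1 x 10^5 per 1.5 mL) treated 24 h, then fixed in 70% cold ethanol at −20 °C overnight. RNase digestion (400 µg/ml) at 37 °C for 45 min, then propidium iodide (10 µg/ml) for 30 min. Flow cytometry on 10,000 events, FL2-A vs FL2-W, with doublet discrimination. Sub-G0 (hypodiploid) peak taken as apoptotic cells. Mean ± SD of three independent experiments.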

[4] = tested on: HEp-2; test: Growth inhibition of human Hep2 cells at 10 uM by sulforhodamine B assay; format: functional; conditions: read-out: GI; procedure, shortened: as §1
[5] = Growth inhibition of human 502713 cells at 10 uM by sulforhodamine B assay; format: functional; conditions: read-out: GI; procedure, shortened: as §1
[6] = tested on: HL-60; test: Cell cycle arrest in human HL60 cells assessed as accumulation at G2/M phase at 1 uM after 24 hrs using propidium iodide staining by flow cytometry; format: functional, cell-based; procedure, shortened: as §2
[7] = tested on: PC-3; test: Induction of apoptosis in human PC3 cells assessed as nuclear fragmentation at 1 uM after 24 hrs by DAPI staining-based fluorescence microscopy; format: functional, cell-based
Procedure, shortened: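 HL-60 or PC-3 cells treated at 1 µM for 24 h. Air-dried smears fixed in methanol at −20 °C for 20 min and stained with DAPI (1 µg/mL) for 20 min at room temperature in the dark. Mounted in 90% glycerol/PBS and examined by fluorescence microscopy for nuclear morphology.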

[8] = tested on: HL-60; test: Induction of apoptosis in human HL60 cells assessed as blebbing of plasma membrane at 1 uM after 12 hrs by scanning electron microscopy; format: functional, cell-based
Procedure, shortened: (§3)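 HL-60 cells at 2 x 10^5/ml in 10% FCS medium exposed to 0.5 or 1 µM for 6–48 h; DMSO vehicle controls. Cells fixed in 2.5% glutaraldehyde in 0.1 M phosphate (pH 7.2) at 4 °C for 1 h, post-fixed in 1% OsO4 and ethanol-dehydrated. Critical-point dried, gold-coated, and imaged by SEM at 40 kV.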

[9] = tested on: HL-60; test: Cell cycle arrest in human HL60 cells assessed as accumulation at G1 phase at 1 uM after 24 hrs using propidium iodide staining by flow cytometry; format: functional, cell-based; procedure, shortened: as §2
[10] = tested on: OVCAR-5; test: Growth inhibition of human OVCAR5 cells at 10 uM by sulforhodamine B assay; format: functional; conditions: read-out: GI; procedure, shortened: as §1
[11] = tested on: HL-60; test: Induction of NO production in human HL60 cells at 1 uM after 24 hrs using DAF-2DA fluorescent dye based flow cytometric analysis; format: functional, cell-based
Procedure, shortened: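 HL-60 cells (1 x 10^5 per 1.5 mL) preloaded 30 min with 10 µM DAF-2-DA before treatment. After 24 h exposure, cells were washed and read by flow cytometry in FL-1 as NO-positive population. Mean ± SD of three independent experiments.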

[12] = tested on: HL-60; test: Induction of apoptosis in human HL60 cells assessed as decrease in mitochondrial membrane potential at 1 uM after 24 hrs using rhodamine 123 staining by flow cytometry; format: functional; parameters: scale not given: the % may be the effect or the level left
Procedure, shortened: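 HL-60 cells (1 x 10^5 per 1.5 mL) treated 24 h, then stained with rhodamine-123 (5 µg/mL final) for 1 h. Washed, and propidium iodide (5 µg/mL) added just before reading. FL-1 fluorescence from 10,000 events; percentage of low Rh-123 cells taken as loss of membrane potential. Mean ± SD, n=3.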

[13] = tested on: HL-60; test: Induction of apoptosis in human HL60 cells assessed as caspase8 activation using IETD-AFC as substrate at 1 uM after 24 hrs by fluorimetry relative to control; format: functional
Procedure, shortened: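 HL-60 cells (2 x 10^6) treated 24 h, washed and lysed. Caspase-3, -8 and -9 activities in lysates measured fluorometrically with a commercial caspase fluorescent assay kit. Two independent experiments, each in duplicate.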

[14] = tested on: HL-60; test: Induction of apoptosis in human HL60 cells assessed as smoothening of surface at 1 uM after 12 hrs by scanning electron microscopy; format: functional, cell-based; procedure, shortened: as §3

In the case of `O=C(Nc1nc2ccc([N+](=O)[O-])cc2s1)c1cccnc1Nc1cc(F)c(F)c(F)c1`, the inhibition of growth at 10 µM [1] is reported as 70%, the Activity [2] is reported as 15% and the Activity [3] is reported as “inactive”. The inhibition of growth at 10 µM [4] was 0%, the inhibition of growth at 10 µM [5] was 80% and the Activity [6] was “inactive”. For the same compound, the Activity [7] was “Active”, the Activity [8] was “Active” and the Activity [9] was “inactive”. The inhibition of growth at 10 µM [10] was 52%, the Activity [11] was “inactive” and the Activity [12] was 45%. The “fold change (FC)” value [13] was 2 and the Activity [14] was “Active”.
